According to PubChem BioAssay:
Records with an inconclusive call do not appear.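 The calls were made as follows, unless noted: active = viability increase at or above a cutoff of the median across tested compounds plus 3 SD (cut at about 8.5% in these data, passing the limit was not always enough); inconclusive = some gains above the cutoff, reason not given; inactive = the rest.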

Assays:
[1] = OD615 S. cerevisiae growth inhibition, permissive medium, pilot counter-assay, permissive growth control for S. cerevisiae lifespan shortening project (AID 705;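 active = growth inhibition above 25% in both replicates, a cutoff set 3 SD above the mean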); conditions: OD615, 24 h, at 10 µM, hits give high values
Procedure, shortened: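 assay system = Saccharomyces cerevisiae strain carrying genetically modified DeaD replicative-lifespan system | medium = SC raffinose/galactose permissive medium | dosing = 10 µM single dose, 0.25% DMSO | schedule = 24 h compound exposure at 30 °C after 4 h pre-growth | measured by = OD at 615 nm | read-out basis = growth inhibition from lowered OD615 after 24 h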

[2] = Restrictive medium S. cerevisiae growth inhibition, OD615, pilot screen of yeast lifespan reduction project, restrictive growth control (AID 706;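 active = growth inhibition above a set limit, 3 SD over mean compound inhibition, in both replicates, cut at about 43% in these data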;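 also: modified DeaD lifespan yeast strain shifted to restrictive glucose medium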); conditions: OD615, 48 h, at 10 µM, hits give high values
Procedure, shortened: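 Buffer or medium: CSMM-D glucose medium. Material: genetically modified Saccharomyces cerevisiae, DeaD replicative lifespan assay strain. Times: 48 h compound exposure at 30 °C. Measured by: optical density at 615 nm.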

[3] = viability gain of MRP-1-high H69AR cells under doxorubicin, pilot screen, MRP-1 activator project, CellTiter-Glo, duplicate (AID 807); conditions: H69AR viability with doxorubicin, CellTiter-Glo luminescence; at 10 µM; hits give high values;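 also: compound pretreatment 18-22 h then 72 h combined with doxorubicin; 0% = doxorubicin alone and 100% = vehicle without doxorubicin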
[4] = growth suppression of beta-catenin knockout HCT116, pilot screen, human colon tumor cells (AID 823;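 active = cell viability at or below a set limit in both duplicate runs, the limit being the all-compound median minus 4 SD, cut at about 23% in these data, passing the limit was not always enough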;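 also: 0% = wells killed by 20 µM Hyamine and 100% = untreated DMSO cell wells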); conditions: CellTiter-Glo, 60 h, at 10 µM, hits give low values
[5] = growth suppression of PTEN-deleted HCT116, pilot screen, cell-based, HCT116 clonal line, CellTiter-Glo (AID 824;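 active = viability at or below 27.92% in each of two runs, the all-compound median minus 4 SD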;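 also: 0% = 20 µM Hyamine control and 100% = vehicle cell control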); conditions: 60 h, at 10 µM, hits give low values
[6] = inhibitors of the yeast RAM network, pilot screen, dse1pr::URA3 reporter, 5-FOA selection (AID 869;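 active = inhibition over a set limit, the all-compound mean plus 3 SD, in both replicate runs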;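 also: 0% = DMSO wells with no growth and 100% = 10 µM 1-NA-PP1 with full growth; RAM network block rescues cells from 5-FOA so hits raise OD615 growth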); conditions: S. cerevisiae dse1pr::URA3 5-FOA growth, OD615, 2 d; at 10 µM; hits give high values; strain carries analog-sensitive mutant Cbk1 kinase
[7] = RAM signaling pathway blockade in yeast – S. cerevisiae, Pdr1DBD-CYC8 efflux-inhibited sensitized strain, primary screen (AID 1298;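 active = RAM network inhibition above 8.4% in each of two replicates, 3 SD over the compound average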;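 also: 0% = DMSO untreated cells without growth and 100% = 10 µM 1-NA-PP1 full growth; higher means more yeast growth rescued from 5-FOA killing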); conditions: S. cerevisiae cbk1-as DSE1-URA3 strain, 5-FOA growth OD615, 2 d; at 50 µM; hits give high values

CC(C)C(=O)N1CCN(c2ccccc2N)CC1
inactive: growth inhibition [1] -9.49% | growth inhibition [2] -20.2% | viability increase [3] -1.42% | viability [4] 102% | viability [5] 95.8% | inhibition [6] 1.55% | RAM network inhibition [7] 1.34%

CCC(C)NC(=O)c1ccccc1NC(=O)CN1C(=O)c2ccccc2S1(=O)=O (stereo not drawn)
inactive: growth inhibition [1] -17.3% | growth inhibition [2] -18.6% | viability increase [3] 0.23% | viability [4] 105% | viability [5] 95.2% | inhibition [6] 1.33% | RAM network inhibition [7] 5.02%

CCOC(=O)CSCc1nc(-c2ccc(Cl)cc2)oc1C
inactive: growth inhibition [1] -11.6% | growth inhibition [2] -8.34% | viability increase [3] 1.98% | viability [4] 94.8% | viability [5] 89.8% | inhibition [6] 1.97% | RAM network inhibition [7] -1.32%

O=C(Cn1nc(-c2ccc(Cl)cc2)ccc1=O)NCCN1CCOCC1
inactive: growth inhibition [1] -3.21% | growth inhibition [2] -12.3% | viability increase [3] -1.27% | viability [4] 100% | viability [5] 100% | inhibition [6] 0.355% | RAM network inhibition [7] 7.69%

COc1ccc(C(c2sc3ncnn3c2O)N2CC(C)OC(C)C2)cc1OC (stereo not drawn)
inactive: growth inhibition [1] 0.335% | growth inhibition [2] -6.37% | viability increase [3] -1% | viability [4] 102% | viability [5] 87.3% | inhibition [6] 0.55% | RAM network inhibition [7] 0.12%

C=CCNC(=O)c1cnc2n(c1=O)CCS2
inactive: growth inhibition [1] 5.17% | growth inhibition [2] 5.46% | viability increase [3] 2.16% | viability [4] 103% | viability [5] 109% | inhibition [6] 1.68% | RAM network inhibition [7] -1.87%

COc1ccccc1NC(=O)CSc1nnnn1C
inactive: growth inhibition [1] -4.16% | growth inhibition [2] -6.61% | viability increase [3] -1.03% | viability [4] 105% | viability [5] 96.4% | inhibition [6] 1.37% | RAM network inhibition [7] 3.12%

C=CCc1cccc2cc(C(=O)N(C)C)c(=O)oc12
inactive: growth inhibition [1] -7.92% | growth inhibition [2] -6.08% | viability increase [3] -1.06% | viability [4] 105% | viability [5] 93.8% | inhibition [6] 1.53% | RAM network inhibition [7] 2.04%

COC(=O)C1=COC(C)C2CN3CCc4c([nH]c5ccccc45)C3CC12 (stereo not drawn)
inactive: growth inhibition [1] -14.5% | growth inhibition [2] 1.04% | viability increase [3] -4.71% | viability [4] 77.4% | viability [5] 86% | inhibition [6] 1.6% | RAM network inhibition [7] 7.8%

COCCn1c(=NC(=O)CSC(C)=O)sc2cc(OC)ccc21
inactive: growth inhibition [1] -27.6% | growth inhibition [2] 18.1% | viability increase [3] -6.74% | viability [4] 88% | viability [5] 83.8% | inhibition [6] 0.53% | RAM network inhibition [7] 0.96%

CCC(=O)N1CCc2cc(Br)cc(S(=O)(=O)NCCN3CCOCC3)c21
inactive: growth inhibition [1] -4.99% | growth inhibition [2] -8.08% | viability increase [3] 0.03% | viability [4] 101% | viability [5] 98.4% | inhibition [6] 1.71% | RAM network inhibition [7] 1.49%

Cn1c(=O)[nH]c(=O)c2c1nc(CN1CCN(c3cccc(Cl)c3)CC1)n2Cc1ccccc1Cl
inactive: growth inhibition [1] -9.22% | growth inhibition [2] -6.86% | viability increase [3] -6.82% | viability [4] 41.1% | viability [5] 32.9% | inhibition [6] 1.39% | RAM network inhibition [7] 4.08%

O=C1C2CCCN2C(c2cccc(F)c2)N1c1cccc(Cl)c1 (stereo not drawn)
inactive: growth inhibition [1] -10.5% | growth inhibition [2] 1.77% | viability increase [3] -0.22% | viability [4] 108% | viability [5] 99% | inhibition [6] 0.56% | RAM network inhibition [7] -0.05%

Cc1cc(C)nc(SCC(=O)c2ccc(O)cc2O)n1
inactive: growth inhibition [1] -0.2% | growth inhibition [2] 9.03% | viability increase [3] -3.73% | viability [4] 99.7% | viability [5] 99.4% | inhibition [6] 1.04% | RAM network inhibition [7] -1.2%

CCN1CCN(CC(=O)Nc2ccc3c(c2)OCO3)C(=O)C1=O
inactive: growth inhibition [1] -18.6% | growth inhibition [2] -4.2% | viability increase [3] -0.45% | viability [4] 101% | viability [5] 100% | inhibition [6] 0.7% | RAM network inhibition [7] 6.72%

COC(=O)CSC1=C(C#N)C(c2cccc(OC)c2)CC(=O)N1 (stereo not drawn)
inactive: growth inhibition [1] -12.2% | growth inhibition [2] -5.83% | viability increase [3] -3.93% | viability [4] 89.1% | viability [5] 90.3% | inhibition [6] 0.41% | RAM network inhibition [7] -1.62%

O=C(O)c1ccccc1C(=O)NCC(O)COCC1CC=CCC1 (stereo not drawn)
inactive: growth inhibition [1] -14.5% | growth inhibition [2] -16.2% | viability increase [3] -1.89% | viability [4] 101% | viability [5] 100% | inhibition [6] 1.33% | RAM network inhibition [7] 3.55%

COC(=O)C1C(O)=C(C(C)=N)C(=O)CC1(C)C (stereo not drawn)
inactive: growth inhibition [1] -3.89% | growth inhibition [2] 2.82% | viability increase [3] -0.83% | viability [4] 98.1% | viability [5] 90.8% | inhibition [6] -0.755% | RAM network inhibition [7] 1.67%

CC(C)(C)c1ccc(-c2cc(N)n[nH]2)cc1
inactive: growth inhibition [1] 2.28% | growth inhibition [2] 13.2% | viability increase [3] -2.81% | viability [4] 95.5% | viability [5] 90.1% | inhibition [6] 2.32% | RAM network inhibition [7] 2.2%

CC(=O)Oc1cccc(N2C(=O)C3C(C2=O)C2C=CC3C23CC3)c1 (stereo not drawn)
inactive: growth inhibition [1] -8.98% | growth inhibition [2] -8.59% | viability increase [3] -0.99% | viability [4] 96.9% | viability [5] 101% | inhibition [6] 0.125% | RAM network inhibition [7] 0.63%

COc1ccc(NC(=O)C2CCCN(S(=O)(=O)c3cccc4cccnc34)C2)c(OC)c1 (stereo not drawn)
inactive: growth inhibition [1] -9.1% | growth inhibition [2] -2.73% | viability increase [3] -2.29% | viability [4] 70.4% | viability [5] 70.7% | inhibition [6] 1.19% | RAM network inhibition [7] 9.52%

COc1ccc(-n2nc(C(=O)N3CCC(C#N)CC3)c3c4ccccc4n(C)c3c2=O)cc1
inactive: growth inhibition [1] -14.9% | growth inhibition [2] -27% | viability increase [3] -4.6% | viability [4] 92.2% | viability [5] 88.9% | inhibition [6] 1.95% | RAM network inhibition [7] 7.49%

N#CCCCSc1nnc(-c2ccc(Cl)cc2)n1-c1ccccc1
inactive: growth inhibition [1] -4.58% | growth inhibition [2] 9.62% | viability increase [3] -3.58% | viability [4] 83% | viability [5] 93% | inhibition [6] 1.34% | RAM network inhibition [7] 4.2%

CCOC(=O)C1=C(O)CSC1=Nc1ccc(Cl)cc1
inactive: growth inhibition [1] -7.6% | growth inhibition [2] -10.1% | viability increase [3] -1.62% | viability [4] 107% | viability [5] 99.8% | inhibition [6] 1.17% | RAM network inhibition [7] 7.14%
